Laboratory results published in ChEMBL document CHEMBL4725282, “Discovery of a Conformationally Constrained Oxazolidinone with Improved Safety and Efficacy Profiles for the Treatment of Multidrug-Resistant Tuberculosis” (J Med Chem, 2020).
pIC50: −log10 of the molar value. ≈ marks a conversion by molar mass, not a printed value.

Tests used:
[1] = system: Mycobacterium tuberculosis; test: Antitubercular activity against Mycobacterium tuberculosis H37Rv incubated for 7 days by microplate alamar blue assay; format: functional; conditions: 168 h, time 7 day
How it was run: (§1)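 MIC determined by microplate alamar blue assay (MABA) following a published protocol.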

Vero = test: Cytotoxicity against African green monkey Vero cells assessed as reduction in cell viability measured after 48 hrs by MTT assay; format: cell-based; conditions: Chlorocebus sabaeus
How it was run: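 Cytotoxicity on Vero or HepG2 cells by MTT assay, run as previously reported.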

[2] = Cmax in Balb/c mouse at 25 mg/kg, po by LC-MS/MS analysis; format: ADME, organism-based; set-up: route oral, dose 25 mg/kg; conditions: in vivo
How it was run: (§2)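 Female BALB/c mice (20–25 g), five per route. Oral dose 25 mg/kg in 0.5% carboxymethyl cellulose; i.v. dose 2.5 mg/kg in 10% DMSO/physiological saline. Blood sampled 5 min–72 h after p.o. and 2 min–48 h after i.v. Analyte quantified by LC/MS/MS (ESI positive, C18, isocratic methanol/water). Parameters from non-compartmental analysis.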

[3] = MRT (0 to infinity) in Balb/c mouse at 25 mg/kg, po by LC-MS/MS analysis; format: ADME, organism-based; conditions: in vivo; how it was run: as §2
[4] = AUC (0 to infinity) in Balb/c mouse at 25 mg/kg, po by LC-MS/MS analysis; format: ADME, organism-based; set-up: route oral, time infinity, dose 25 mg/kg; conditions: in vivo; how it was run: as §2
[5] = Inhibition of mitochondrial protein synthesis in rat H9c2 cells measured after 5 days by ELISA; format: cell-based; conditions: H9c2, 120 h
How it was run: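 H9C2 cells in DMEM with 10% FBS, seeded 1500/well. After 18 h, compound added at final 0.03–200 μM (3-fold series), then 5 days at 37 °C, 5% CO2; 0.5% DMSO negative control. MPS inhibition read by MitoBiogenesis In-Cell ELISA; IC50 calculated.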

[6] = MRT (0 to t) in Balb/c mouse at 25 mg/kg, po by LC-MS/MS analysis; format: ADME, organism-based; conditions: in vivo; how it was run: as §2
[7] = Tmax in Balb/c mouse at 25 mg/kg, po by LC-MS/MS analysis; format: ADME, organism-based; conditions: in vivo
How it was run: (§3)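 Female BALB/c mice, 20-25 g, five per route. Dosed 25 mg/kg p.o. in 0.5% carboxymethyl cellulose or 2.5 mg/kg i.v. in 10% DMSO/saline. Blood sampled 5 min-72 h (p.o.) or 2 min-48 h (i.v.), quantified by LC/MS/MS with ESI+. Parameters by non-compartmental analysis; F = (AUCpo×dose_iv)/(AUCiv×dose_po)×100%.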

[8] = Terminal half life in Balb/c mouse at 25 mg/kg, po by LC-MS/MS analysis; format: ADME, organism-based; conditions: in vivo, read-out: beta t1/2 (converted); how it was run: as §3
[9] = AUC (0 to t) in Balb/c mouse at 25 mg/kg, po by LC-MS/MS analysis; format: ADME, organism-based; set-up: dose 25 mg/kg; conditions: in vivo; how it was run: as §2
[10] = Stability in CD-1 mouse liver microsome assessed as parent compound remaining at 1 uM measured after 30 mins in presence of NADPH by LC-MS/MS analysis; format: ADME; conditions: liver microsomes, read-out: Stabilty
How it was run: (§4)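 Liver microsomes (male CD-1 mouse or pooled human), 1 mg/mL protein, compound 1 µM, 37°C with shaking. Started with 1 mM NADPH or run without cofactor. Quenched with ice-cold ACN/MeOH containing internal standard. Parent quantified by LC-MS/MS; 30 min concentration normalised to time zero.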

[11] = Stability in CD-1 mouse liver microsome at 1 uM measured after 30 mins in absence of NADPH by LC-MS/MS analysis; format: ADME; conditions: microsomes, 0.5 h; how it was run: as §4
[12] = system: Mycobacterium tuberculosis; test: Antitubercular activity against Mycobacterium tuberculosis isolate 12525 incubated for 7 days by microplate alamar blue assay; format: functional; conditions: isolate 12525, 168 h, time 7 day; how it was run: as §1
[13] = Mycobacterium tuberculosis, H37Rv, read-out: MIC

Row | Structure (SMILES) | MIC [1, 13] [µg/mL] | IC50 (Vero) [µg/mL] | pIC50 [5] | other results
1 | CC(=O)NC[C@@H]1OC(=O)N2c3cc(F)c(N4C5CCC4CSC5)cc3OC[C@@H]12 | 0.92 (≈ 2.26 µM) | 58.5 (≈ 144 µM) | – | –
2 | O=C1O[C@@H](CNc2ccon2)[C@@H]2COc3cc(N4C5CCC4CSC5)c(F)cc3N12 | 2.52 (≈ 5.83 µM) | > 64 | – | –
3 | CC(=O)NC[C@@H]1OC(=O)N2c3cc(F)c(N4CCS(=O)(=O)CC4)cc3OC[C@@H]12 | 0.93 (≈ 2.25 µM) | – | 4.59 | Cmax [2]: 118 ng/mL; MRT inf [3]: 14.3 h; AUC(0-inf) [4]: 1480 ng·h/mL; MRT last [6]: 10.3 h; Tmax [7]: 1 h; half-life [8]: 7.64 h; AUC(0-t) [9]: 1250 ng·h/mL
4 | O=C(NC[C@@H]1OC(=O)N2c3cc(F)c(N4C5CCC4CSC5)cc3OC[C@@H]12)C1CCC1 | 0.97 (≈ 2.17 µM) | 34.7 (≈ 77.5 µM) | – | –
5 | COC(=O)NC[C@@H]1OC(=O)N2c3cc(F)c(N4C5CCC4CSC5)cc3OC[C@@H]12 | 1.68 (≈ 3.97 µM) | > 64 | – | –
6 | CC(C)C(=O)NC[C@@H]1OC(=O)N2c3cc(F)c(N4C5CCC4CSC5)cc3OC[C@@H]12 | 1.48 (≈ 3.4 µM) | > 64 | – | –
7 | CC(=O)NC[C@@H]1OC(=O)N2c3cc(F)c(N4CC5(COC5)C4)cc3OC[C@@H]12 | 3.92 (≈ 10.4 µM) | – | – | –
8 | NC[C@@H]1OC(=O)N2c3cc(F)c(N4CCSCC4)cc3OC[C@H]12 (racemic) | > 32 | – | – | –
9 | CC(=O)NC[C@@H]1OC(=O)N2c3cc(F)c(N4CCC(F)(F)CC4)cc3OC[C@@H]12 | 0.91 (≈ 2.28 µM) | – | 4.99 | –
10 | O=C(NC[C@@H]1OC(=O)N2c3cc(F)c(N4CCSCC4)cc3OC[C@@H]12)c1ccncc1 | 0.16 (≈ 0.36 µM) | – | < 4.00 | remaining at 0.5 h, 1 µM [10]: 20.8%; Stabilty [11]: Stable
11 | NC[C@@H]1OC(=O)N2c3cc(F)c(N4CCSCC4)cc3OC[C@@H]12 | – | 36 (≈ 106 µM) | < 4.00 | remaining at 0.5 h, 1 µM [10]: 15.8%; Stabilty [11]: Stable; MIC [1]: 0.03 µg/mL (≈ 0.0884 µM)
12 | COC(=O)NC[C@@H]1OC(=O)N2c3cc(F)c(N4CCSCC4)cc3OC[C@@H]12 | 0.03 (≈ 0.0755 µM) | – | < 4.00 | remaining at 0.5 h, 1 µM [10]: 3.59%; Stabilty [11]: Stable
13 | CC(=O)NC[C@@H]1OC(=O)N2c3cc(F)c(N4CCOCC4)cc3OC[C@@H]12 | 0.89 (≈ 2.44 µM) | > 64 | 4.29 | –
14 | O=C1O[C@@H](Cn2ccnn2)[C@@H]2COc3cc(N4C5CCC4CSC5)c(F)cc3N12 | > 32 | > 64 | – | –
15 | CO[C@H]1/C=C/O[C@@]2(C)Oc3c(C)c(O)c4c(O)c(c(/C=N/N5CCN(C)CC5)c(O)c4c3C2=O)NC(=O)/C(C)=C\C=C\[C@H](C)[C@H](O)[C@@H](C)[C@@H](O)[C@@H](C)[C@H](OC(C)=O)[C@@H]1C [RIFAMPIN] | – | – | – | MIC [12]: > 10 µg/mL
16 | O=C1O[C@@H](CO)[C@H]2COc3cc(N4CCSCC4)c(F)cc3N12 (racemic) | > 32 | – | – | –
17 | NC[C@@H]1OC(=O)N2c3cc(F)c(N4CCSCC4)cc3OC[C@@H]12 (racemic) | – | – | – | MIC [1]: 0.1 µg/mL (≈ 0.295 µM)
18 | O=C1O[C@@H](Cn2ccnn2)[C@@H]2COc3cc(N4CCSCC4)c(F)cc3N12 | 0.23 (≈ 0.588 µM) | – | < 4.00 | remaining at 0.5 h, 1 µM [10]: 21.7%; Stabilty [11]: Stable
19 | CNC[C@@H]1OC(=O)N2c3cc(F)c(N4CCSCC4)cc3OC[C@@H]12 | > 32 | 46.5 (≈ 132 µM) | – | –
20 | CC(=O)OC[C@@H]1OC(=O)N2c3cc(F)c(N4CCSCC4)cc3OC[C@@H]12 | > 1 | – | – | –

Row | Structure (SMILES) | MIC [1, 13] [µg/mL] | IC50 (Vero) [µg/mL] | pIC50 [5] | other results
21 | CC(=O)NC[C@H]1OC(=O)N2c3cc(F)c(N4CCSCC4)cc3OC[C@H]12 | > 32 | – | – | –
22 | O=C1O[C@@H](Cn2ccnn2)[C@@H]2COc3cc(N4CC5(COC5)C4)c(F)cc3N12 | > 32 | > 64 | – | –
23 | O=C1O[C@@H](CO)[C@@H]2COc3cc(N4CCSCC4)c(F)cc3N12 (racemic) | 3.79 (≈ 11.1 µM) | – | – | –
24 | O=C(NC[C@@H]1OC(=O)N2c3cc(F)c(N4CC5(COC5)C4)cc3OC[C@@H]12)C1CCC1 | 4.2 (≈ 10.1 µM) | – | – | –
25 | CS(=O)(=O)NC[C@@H]1OC(=O)N2c3cc(F)c(N4CCSCC4)cc3OC[C@@H]12 | 3.9 (≈ 9.34 µM) | – | – | –
26 | O=C(NC[C@@H]1OC(=O)N2c3cc(F)c(N4CCSCC4)cc3OC[C@@H]12)C1CC1 | 0.03 (≈ 0.0736 µM) | – | < 4.00 | remaining at 0.5 h, 1 µM [10]: 15%; Stabilty [11]: Stable
27 | CC(=O)N(C)C[C@@H]1OC(=O)N2c3cc(F)c(N4CCSCC4)cc3OC[C@@H]12 | > 1 | – | – | –
28 | O=C(NC[C@@H]1OC(=O)N2c3cc(F)c(N4CC5(COC5)C4)cc3OC[C@@H]12)C1CC1 | 3.09 (≈ 7.66 µM) | – | – | –
29 | O=C(NC[C@@H]1OC(=O)N2c3cc(F)c(N4C5CCC4CSC5)cc3OC[C@@H]12)c1ccncc1 | 2.83 (≈ 6.01 µM) | > 64 | – | –
30 | O=C(NC[C@@H]1OC(=O)N2c3cc(F)c(N4CCSCC4)cc3OC[C@@H]12)c1cnccn1 | 0.12 (≈ 0.269 µM) | 40.7 (≈ 91.3 µM) | < 4.00 | remaining at 0.5 h, 1 µM [10]: 6.85%; Stabilty [11]: Stable
31 | CC(=O)NC[C@@H]1OC(=O)N2c3cc(F)c(N4CCSCC4)cc3OC[C@@H]12 (racemic) | – | – | – | MIC [1]: 0.16 µg/mL (≈ 0.419 µM)
32 | CC(C)C(=O)NC[C@@H]1OC(=O)N2c3cc(F)c(N4CCSCC4)cc3OC[C@@H]12 | 0.1 (≈ 0.244 µM) | – | < 4.00 | remaining at 0.5 h, 1 µM [10]: 6.02%; Stabilty [11]: Stable
33 | O=C(NC[C@@H]1OC(=O)N2c3cc(F)c(N4C5CCC4CSC5)cc3OC[C@@H]12)c1cnccn1 | > 32 | 9.53 (≈ 20.2 µM) | – | –
34 | O=C(NC[C@@H]1OC(=O)N2c3cc(F)c(N4CCSCC4)cc3OC[C@@H]12)C1CCC1 | 0.03 (≈ 0.0712 µM) | – | 4.27 | remaining at 0.5 h, 1 µM [10]: 4%; Stabilty [11]: Stable
35 | CC(=O)NC[C@@H]1OC(=O)N2c3ccc(N4CCSCC4)cc3OC[C@@H]12 | 0.79 (≈ 2.17 µM) | > 64 | – | –
36 | CC(=O)NC[C@@H]1OC(=O)N2c3cc(F)c(N4CCSCC4)cc3OC[C@H]12 (racemic) | > 32 | – | – | –
37 | O=C(NC[C@@H]1OC(=O)N2c3cc(F)c(N4C5CCC4CSC5)cc3OC[C@@H]12)C1CC1 | 0.98 (≈ 2.26 µM) | > 64 | – | –
38 | O=C1O[C@@H](CNc2ccon2)[C@@H]2COc3cc(N4CCSCC4)c(F)cc3N12 | 0.03 (≈ 0.0738 µM) | – | < 4.00 | remaining at 0.5 h, 1 µM [10]: 0%; Stabilty [11]: Stable
39 | CC(=O)N(C[C@@H]1OC(=O)N2c3cc(F)c(N4CCSCC4)cc3OC[C@@H]12)C(C)=O | 0.34 (≈ 0.803 µM) | > 64 | – | –
